In ChEMBL document CHEMBL2417431, “Synthesis and evaluation of hetero- and homodimers of ribosome-targeting antibiotics: antimicrobial activity, in vitro inhibition of translation, and drug resistance” (J Med Chem, 2013):
pIC50: −log10 of the molar value. Converted amounts (≈) assume the structure as drawn.

What was measured:
[1] = system: Mycolicibacterium smegmatis; assay: Antibacterial activity against Mycobacterium smegmatis str. MC2 155 by double-dilution technique; type: functional
Bacillus subtilis [2] = assay: Antibacterial activity against Bacillus subtilis 168 harboring AAC(6')/APH(2'')-pRB374 by double-dilution technique; type: functional
Listeria monocytogenes = assay: Antibacterial activity against Listeria monocytogenes ATCC 19115 by double-dilution technique; type: functional
Summary of the method: (§1)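 Double-dilution series of each compound against each strain, reported as MIC. Runs done in duplicate or triplicate.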

Bacillus subtilis [3] = assay: Antibacterial activity against Bacillus subtilis 168 by double-dilution technique; type: functional; summary of the method: as §1
Escherichia coli [4] = assay: Antibacterial activity against Escherichia coli MC1061 by double-dilution technique; type: functional; summary of the method: as §1
Staphylococcus aureus [5] = assay: Antibacterial activity against Staphylococcus aureus expressing NorA by double-dilution technique; type: functional; summary of the method: as §1
[6] = system: Staphylococcus epidermidis; assay: Antibacterial activity against biofilm negative Staphylococcus epidermidis ATCC 12228 by double-dilution technique; type: functional
Summary of the method: (§2)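 MIC measured against each bacterial strain using a double-dilution series of each compound. Every determination was run in duplicate or triplicate.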

Bacillus cereus = assay: Antibacterial activity against Bacillus cereus ATCC 11778 by double-dilution technique; type: functional; summary of the method: as §2
Haemophilus influenzae = assay: Antibacterial activity against Haemophilus influenzae ATCC 51907 by double-dilution technique; type: functional; summary of the method: as §2
Bacillus anthracis = assay: Antibacterial activity against Bacillus anthracis 34F2 Sterne by double-dilution technique; type: functional; summary of the method: as §1
Streptococcus pyogenes = assay: Antibacterial activity against Streptococcus pyogenes Serotype M12 MGAS9429 by double-dilution technique; type: functional; summary of the method: as §2
Escherichia coli [7] = assay: Inhibition of protein synthesis in Escherichia coli S30 extracts after 90 mins by coupled transcription/translation assay; type: functional; details: 1.5 h
Summary of the method: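 E. coli extract coupled transcription/translation with luciferase reporter. Reactions with varying compound concentrations ran 90 min at 37 °C, were chilled on ice, then diluted in Tris-phosphate pH 7.8 buffer containing DTT, glycerol, Triton X-100 and BSA. Luminescence was read immediately after adding luciferase reagent. IC50 came from concentration-response fits of at least two independent experiments.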

Staphylococcus aureus [8] = assay: Antibacterial activity against Staphylococcus aureus ATCC 29213 by double-dilution technique; type: functional; summary of the method: as §1
[9] = Drug metabolism assessed as enhanced intracellular survival protein (unknown origin)-mediated conversion at 100 uM by micro plate reader analysis relative to tobramycin; type: ADME
Summary of the method: (§3)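 Ellman assay: CoASH release coupled to DTNB (2 mM), read at 412 nm every 30 s for 1 h at 25 °C. Compound at 100 μM. Conditions by enzyme: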

[10] = Drug metabolism assessed as aminoglycoside 2'-N-acetyltransferase Ic (unknown origin)-mediated conversion at 100 uM by micro plate reader analysis relative to tobramycin; type: ADME; summary of the method: as §3
[11] = Drug metabolism assessed as aminoglycoside 3-N-acetyltransferase AAC(3)-IV (unknown origin)-mediated conversion at 100 uM by micro plate reader analysis relative to tobramycin; type: ADME; summary of the method: as §3

Compound	MIC [1]	MIC (Bacillus subtilis [2])	MIC (Listeria monocytogenes)	MIC (Bacillus subtilis [3])	MIC (Escherichia coli [4])	MIC (Staphylococcus aureus [5])	MIC [6]	MIC (Bacillus cereus)	MIC (Haemophilus influenzae)	MIC (Bacillus anthracis)	MIC (Streptococcus pyogenes)	pIC50 (Escherichia coli [7])	MIC (Staphylococcus aureus [8])	fold change (FC) [9]	fold change (FC) [10]	fold change (FC) [11]
NC[C@H]1O[C@H](O[C@H]2[C@H](O)[C@@H](O[C@@H]3O[C@H](CSCCOCCS)[C@@H](O)[C@H](N)[C@H]3O)[C@H](N)C[C@@H]2N)[C@H](N)C[C@@H]1O	2.3 µg/mL (≈ 3.91 µM)	75 µg/mL (≈ 128 µM)	18.8 µg/mL (≈ 32 µM)	2.3 µg/mL (≈ 3.91 µM)	18.8 µg/mL (≈ 32 µM)	18.8 µg/mL (≈ 32 µM)	16 µg/mL (≈ 27.2 µM)	150 µg/mL (≈ 255 µM)	37.5 µg/mL (≈ 63.8 µM)	37.5 µg/mL (≈ 63.8 µM)	128 µg/mL (≈ 218 µM)	6.37	75 µg/mL (≈ 128 µM)	–	–	–
CCC[C@@H]1C[C@@H](C(=O)N[C@H]([C@H]2O[C@H](SC)[C@H](O)[C@@H](O)[C@H]2O)[C@@H](C)SCCOCCS)N(C)C1	75 µg/mL (≈ 142 µM)	> 150 µg/mL	37.5 µg/mL (≈ 71.2 µM)	9.4 µg/mL (≈ 17.8 µM)	37.5 µg/mL (≈ 71.2 µM)	1.2 µg/mL (≈ 2.28 µM)	4 µg/mL (≈ 7.59 µM)	9.4 µg/mL (≈ 17.8 µM)	75 µg/mL (≈ 142 µM)	2.3 µg/mL (≈ 4.37 µM)	2 µg/mL (≈ 3.8 µM)	< 4.00	4.7 µg/mL (≈ 8.92 µM)	–	–	–
CCC[C@@H]1C[C@@H](C(=O)N[C@H]([C@H]2O[C@H](SC)[C@H](O)[C@@H](O)[C@H]2O)[C@@H](C)SCCOCCSCC(=O)N[C@H](CO)[C@H](O)c2ccc([N+](=O)[O-])cc2)N(C)C1	> 150 µg/mL	> 150 µg/mL	75 µg/mL (≈ 96.3 µM)	18.8 µg/mL (≈ 24.1 µM)	9.4 µg/mL (≈ 12.1 µM)	18.8 µg/mL (≈ 24.1 µM)	4 µg/mL (≈ 5.13 µM)	18.8 µg/mL (≈ 24.1 µM)	75 µg/mL (≈ 96.3 µM)	2.3 µg/mL (≈ 2.95 µM)	> 128 µg/mL	4.83	18.8 µg/mL (≈ 24.1 µM)	–	–	–
NC[C@H]1O[C@H](O[C@H]2[C@H](O)[C@@H](O[C@@H]3O[C@H](CSCCOCCSCC(=O)N[C@H](CO)[C@H](O)c4ccc([N+](=O)[O-])cc4)[C@@H](O)[C@H](N)[C@H]3O)[C@H](N)C[C@@H]2N)[C@H](N)C[C@@H]1O	18.8 µg/mL (≈ 22.4 µM)	> 150 µg/mL	> 150 µg/mL	150 µg/mL (≈ 179 µM)	> 150 µg/mL	> 150 µg/mL	8 µg/mL (≈ 9.52 µM)	> 150 µg/mL	150 µg/mL (≈ 179 µM)	> 150 µg/mL	8 µg/mL (≈ 9.52 µM)	5.83	> 150 µg/mL	2.9	2	1.8
NC[C@H]1O[C@H](O[C@H]2[C@H](O)[C@@H](O[C@H]3O[C@H](CO)[C@@H](O)[C@H](N)[C@H]3O)[C@H](N)C[C@@H]2N)[C@H](N)C[C@@H]1O [TOBRAMYCIN]	0.6 µg/mL (≈ 1.28 µM)	9.4 µg/mL (≈ 20.1 µM)	18.8 µg/mL (≈ 40.2 µM)	2.3 µg/mL (≈ 4.92 µM)	9.4 µg/mL (≈ 20.1 µM)	9.4 µg/mL (≈ 20.1 µM)	0.3 µg/mL (≈ 0.642 µM)	75 µg/mL (≈ 160 µM)	18.8 µg/mL (≈ 40.2 µM)	9.4 µg/mL (≈ 20.1 µM)	64 µg/mL (≈ 137 µM)	7.82	37.5 µg/mL (≈ 80.2 µM)	–	–	–
O=C(CSCCOCCSCC(=O)N[C@H](CO)[C@H](O)c1ccc([N+](=O)[O-])cc1)N[C@H](CO)[C@H](O)c1ccc([N+](=O)[O-])cc1	> 150 µg/mL	> 150 µg/mL	> 150 µg/mL	> 150 µg/mL	> 150 µg/mL	> 150 µg/mL	> 64 µg/mL	> 150 µg/mL	> 150 µg/mL	> 150 µg/mL	> 128 µg/mL	4.48	> 150 µg/mL	–	–	–
O=C(N[C@H](CO)[C@H](O)c1ccc([N+](=O)[O-])cc1)C(Cl)Cl [CHLORAMPHENICOL]	18.8 µg/mL (≈ 58.2 µM)	1.2 µg/mL (≈ 3.71 µM)	9.4 µg/mL (≈ 29.1 µM)	2.3 µg/mL (≈ 7.12 µM)	< 0.3 µg/mL	4.7 µg/mL (≈ 14.5 µM)	8 µg/mL (≈ 24.8 µM)	4.7 µg/mL (≈ 14.5 µM)	0.6 µg/mL (≈ 1.86 µM)	4.7 µg/mL (≈ 14.5 µM)	4 µg/mL (≈ 12.4 µM)	5.19	9.4 µg/mL (≈ 29.1 µM)	–	–	–
CCC[C@@H]1C[C@@H](C(=O)N[C@@H]([C@H]2O[C@H](SC)[C@H](O)[C@@H](O)[C@H]2O)[C@H](C)Cl)N(C)C1 [CLINDAMYCIN]	9.4 µg/mL (≈ 22.1 µM)	> 150 µg/mL	4.7 µg/mL (≈ 11.1 µM)	–	2.3 µg/mL (≈ 5.41 µM)	–	1 µg/mL (≈ 2.35 µM)	–	4.7 µg/mL (≈ 11.1 µM)	< 0.3 µg/mL	1 µg/mL (≈ 2.35 µM)	4.74	–	–	–	–
CCC[C@@H]1C[C@@H](C(=O)N[C@H]([C@H]2O[C@H](SC)[C@H](O)[C@@H](O)[C@H]2O)[C@@H](C)SCCOCCSSCCOCCS[C@H](C)[C@H](NC(=O)[C@@H]2C[C@@H](CCC)CN2C)[C@H]2O[C@H](SC)[C@H](O)[C@@H](O)[C@H]2O)N(C)C1	18.8 µg/mL (≈ 17.9 µM)	> 150 µg/mL	4.7 µg/mL (≈ 4.47 µM)	2.3 µg/mL (≈ 2.19 µM)	9.4 µg/mL (≈ 8.94 µM)	0.6 µg/mL (≈ 0.571 µM)	1 µg/mL (≈ 0.951 µM)	2.3 µg/mL (≈ 2.19 µM)	37.5 µg/mL (≈ 35.7 µM)	2.3 µg/mL (≈ 2.19 µM)	> 128 µg/mL	5.21	0.6 µg/mL (≈ 0.571 µM)	–	–	–
CCC[C@@H]1C[C@@H](C(=O)N[C@H]([C@H]2O[C@H](SC)[C@H](O)[C@@H](O)[C@H]2O)[C@@H](C)SCCOCCSSCCOCCSCC(=O)N[C@@H](CO)[C@H](O)c2ccc([N+](=O)[O-])cc2)N(C)C1	18.8 µg/mL (≈ 20.5 µM)	> 150 µg/mL	4.7 µg/mL (≈ 5.14 µM)	2.3 µg/mL (≈ 2.51 µM)	4.7 µg/mL (≈ 5.14 µM)	< 0.3 µg/mL	2 µg/mL (≈ 2.19 µM)	2.3 µg/mL (≈ 2.51 µM)	150 µg/mL (≈ 164 µM)	< 0.3 µg/mL	> 128 µg/mL	4.74	0.6 µg/mL (≈ 0.656 µM)	–	–	–
O=C(CSCCOCCSSCCOCCSCC(=O)N[C@H](CO)[C@H](O)c1ccc([N+](=O)[O-])cc1)N[C@H](CO)[C@H](O)c1ccc([N+](=O)[O-])cc1	> 150 µg/mL	> 150 µg/mL	9.4 µg/mL (≈ 12.1 µM)	150 µg/mL (≈ 193 µM)	18.8 µg/mL (≈ 24.1 µM)	> 150 µg/mL	> 64 µg/mL	75 µg/mL (≈ 96.3 µM)	150 µg/mL (≈ 193 µM)	75 µg/mL (≈ 96.3 µM)	> 128 µg/mL	4.59	0.6 µg/mL (≈ 0.77 µM)	–	–	–
O=C(CSCCOCCS)N[C@H](CO)[C@H](O)c1ccc([N+](=O)[O-])cc1	> 150 µg/mL	> 150 µg/mL	> 150 µg/mL	> 150 µg/mL	37.5 µg/mL (≈ 96 µM)	> 150 µg/mL	> 128 µg/mL	150 µg/mL (≈ 384 µM)	> 150 µg/mL	150 µg/mL (≈ 384 µM)	128 µg/mL (≈ 328 µM)	4.31	> 150 µg/mL	–	–	–
